Measured values reported in ChEMBL document CHEMBL2150909, “Imidazo[1,2-a]pyridines: orally active positive allosteric modulators of the metabotropic glutamate 2 receptor” (J Med Chem, 2012).
pEC50: −log10 of the molar value.

How the values were obtained:
[1] = Metabolic stability of Sprague-Dawley rat liver microsomes assessed as compound metabolized at 5 uM after 15 mins; assay type: ADME, Microsome; settings: read-out: Drug metabolism
Procedure, shortened: (§1)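 Test compound at 5 μM incubated 15 min with rat or human liver microsomes; read-out is percent of compound metabolized.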

[2] = Metabolic stability of human liver microsomes assessed as compound metabolized at 5 uM after 15 mins; assay type: ADME, Microsome; settings: read-out: Drug metabolism; procedure, shortened: as §1
[3] = target: T1, Metabotropic glutamate receptor 2 (Homo sapiens, UniProt Q14416); test: Agonist activity at human mGlu 2 expressed in CHO cells by PAM assay relative to glutamate; assay type: functional, cell-based
Procedure, shortened: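 The assay measured [35S]GTPγS binding to membranes from CHO cells expressing human mGluR2. Cells were butyrate-stimulated (5 mM, 24 h) before membranes were prepared. Membranes were preincubated for 30 min at 30 °C in HEPES pH 7.4 buffer (NaCl, MgCl2, 50 μM GDP) with compound (0.3 nM–50 μM, 11 concentrations) plus EC25 glutamate. [35S]GTPγS (0.1 nM final) was then added for 30 min at 30 °C. Bound label was collected by filtration and counted. Runs were done at least in triplicate with duplicate points, and a four-parameter logistic fit gave the values.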
Target sequence in this assay (Q14416 19-872 limits assumed): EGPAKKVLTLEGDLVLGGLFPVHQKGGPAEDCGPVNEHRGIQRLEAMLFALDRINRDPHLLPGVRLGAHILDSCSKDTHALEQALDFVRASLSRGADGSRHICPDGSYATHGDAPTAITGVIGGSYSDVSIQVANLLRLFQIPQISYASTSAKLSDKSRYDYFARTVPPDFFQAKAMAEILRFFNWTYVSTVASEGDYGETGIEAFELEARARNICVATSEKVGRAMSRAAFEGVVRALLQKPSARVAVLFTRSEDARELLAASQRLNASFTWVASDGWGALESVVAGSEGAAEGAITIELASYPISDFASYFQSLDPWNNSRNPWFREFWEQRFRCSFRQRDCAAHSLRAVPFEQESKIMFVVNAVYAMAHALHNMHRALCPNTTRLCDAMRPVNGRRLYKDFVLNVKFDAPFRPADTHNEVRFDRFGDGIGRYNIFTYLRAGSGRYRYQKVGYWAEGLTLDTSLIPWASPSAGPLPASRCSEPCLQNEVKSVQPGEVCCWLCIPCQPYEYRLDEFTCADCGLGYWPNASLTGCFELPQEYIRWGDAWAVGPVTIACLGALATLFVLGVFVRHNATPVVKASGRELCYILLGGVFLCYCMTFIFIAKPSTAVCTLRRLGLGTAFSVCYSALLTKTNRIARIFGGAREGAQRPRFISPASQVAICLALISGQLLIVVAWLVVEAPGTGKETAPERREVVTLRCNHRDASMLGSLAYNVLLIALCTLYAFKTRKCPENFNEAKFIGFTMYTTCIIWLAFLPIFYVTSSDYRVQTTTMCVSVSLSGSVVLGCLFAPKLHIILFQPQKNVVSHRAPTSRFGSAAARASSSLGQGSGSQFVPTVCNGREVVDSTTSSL

[4] = target: T1, Metabotropic glutamate receptor 2; test: Agonist activity at human mGlu 2 expressed in CHO cells assessed as [35S]GTPgammaS binding by liquid scintillation analysis; assay type: functional, cell-based
Procedure, shortened: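 Membranes from butyrate-stimulated (5 mM, 24 h) CHO cells expressing human mGlu2. Preincubated 30 min at 30 °C in HEPES pH 7.4 with NaCl, MgCl2, 50 μM GDP and saponin; modulator 0.3 nM–50 μM, no added glutamate. [35S]GTPγS 0.1 nM final, 30 min at 30 °C, filtered, scintillation counted. Nonspecific binding defined with cold GTP; 11 concentrations in duplicate, ≥3 curves.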
Target sequence in this assay (Q14416 whole entry): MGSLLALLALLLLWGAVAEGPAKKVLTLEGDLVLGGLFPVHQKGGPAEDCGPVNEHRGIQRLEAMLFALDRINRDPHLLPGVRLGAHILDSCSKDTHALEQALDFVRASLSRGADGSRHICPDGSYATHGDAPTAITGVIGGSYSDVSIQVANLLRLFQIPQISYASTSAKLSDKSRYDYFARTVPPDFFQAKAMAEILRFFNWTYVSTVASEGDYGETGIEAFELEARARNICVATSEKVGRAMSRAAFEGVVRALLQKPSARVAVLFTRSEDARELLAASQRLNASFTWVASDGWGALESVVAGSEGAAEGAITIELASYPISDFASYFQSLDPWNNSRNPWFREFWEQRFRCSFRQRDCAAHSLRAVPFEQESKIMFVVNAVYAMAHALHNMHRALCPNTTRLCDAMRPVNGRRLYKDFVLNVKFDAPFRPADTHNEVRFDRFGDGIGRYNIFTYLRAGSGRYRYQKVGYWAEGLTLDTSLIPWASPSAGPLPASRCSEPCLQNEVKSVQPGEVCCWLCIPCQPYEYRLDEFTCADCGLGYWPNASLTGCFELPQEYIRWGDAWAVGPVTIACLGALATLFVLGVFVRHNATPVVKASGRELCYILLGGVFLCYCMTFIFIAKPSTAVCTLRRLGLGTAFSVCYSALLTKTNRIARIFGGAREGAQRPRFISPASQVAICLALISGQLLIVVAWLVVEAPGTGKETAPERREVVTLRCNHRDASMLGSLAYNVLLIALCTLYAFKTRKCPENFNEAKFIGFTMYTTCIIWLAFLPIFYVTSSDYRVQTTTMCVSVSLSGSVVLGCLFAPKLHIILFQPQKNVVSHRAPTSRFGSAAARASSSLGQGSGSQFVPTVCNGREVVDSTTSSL

[5] = Cmax in Sprague-Dawley rat at 10 mg/kg, po and 2.5 mg/kg, iv; assay type: ADME, organism-based; settings: in vivo
Procedure, shortened: (§2)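 Rat PK: compounds formulated in 20% HP-β-CD at pH 4 and given orally and intravenously. Values are geometric means of at least two runs ± SEM.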

[6] = Plasma concentration in SPF Swiss mouse at 10 mg/kg, sc after 2 hrs; assay type: ADME, organism-based; parameters: dose 10 mg/kg, route subcutaneous
Procedure, shortened: (§3)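 Male Swiss SPF mice dosed subcutaneously at 10 mg/kg in 20% HP-β-CD, pH 4. Brain levels measured in ng/g and plasma levels in ng/mL at the stated time, with brain/plasma ratio; geometric mean of at least two runs ± SEM.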

[7] = AUC (0 to infinity) in Sprague-Dawley rat at 10 mg/kg, po and 2.5 mg/kg, iv; assay type: ADME, organism-based; settings: plasma; procedure, shortened: as §2
[8] = Half life in Sprague-Dawley rat at 10 mg/kg, po and 2.5 mg/kg, iv; assay type: ADME, organism-based; settings: in vivo; procedure, shortened: as §2
[9] = Plasma concentration in SPF Swiss mouse at 10 mg/kg, sc after 1 hr; assay type: ADME, organism-based; parameters: dose 10 mg/kg, route subcutaneous; procedure, shortened: as §3
[10] = Oral bioavailability in Sprague-Dawley rat at 10 mg/kg; assay type: ADME, organism-based; settings: in vivo
Procedure, shortened: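 Male Sprague-Dawley rats given 10 mg/kg orally and/or 1.25 mg/kg intravenously; compound formulated in 20% HP-β-CD at pH 4. Cmax, tmax, AUC0−inf, t1/2, clearance and oral bioavailability F derived from plasma levels; geometric mean of at least two runs ± SEM.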

[11] = Drug uptake in SPF Swiss mouse brain at 10 mg/kg, sc after 2 hrs; assay type: ADME, organism-based; parameters: dose 10 mg/kg, route subcutaneous; settings: read-out: Drug uptake; procedure, shortened: as §3
[12] = Ratio of drug level in brain to plasma of SPF Swiss mouse at 10 mg/kg, sc after 2 hrs; assay type: ADME, organism-based; parameters: dose 10 mg/kg, route subcutaneous; settings: read-out: BPR
Procedure, shortened: (§4)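 Male Swiss SPF mice, single subcutaneous dose of 10 mg/kg in 20% HP-β-CD at pH 4. Brain levels (ng/g) and plasma levels (ng/mL) measured at the stated time after dosing; brain-to-plasma ratio taken from these. Geometric mean of at least two runs ± SEM.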

[13] = Drug uptake in SPF Swiss mouse brain at 10 mg/kg, sc after 1 hr; assay type: ADME, organism-based; parameters: dose 10 mg/kg, route subcutaneous; settings: read-out: Drug uptake; procedure, shortened: as §3
[14] = Ratio of drug level in brain to plasma of SPF Swiss mouse at 10 mg/kg, sc after 1 hr; assay type: ADME, organism-based; parameters: dose 10 mg/kg, route subcutaneous; settings: read-out: BPR; procedure, shortened: as §4
[15] = Tmax in Sprague-Dawley rat at 10 mg/kg, po and 2.5 mg/kg, iv; assay type: ADME, organism-based; settings: in vivo; procedure, shortened: as §2
[16] = Clearance in Sprague-Dawley rat at 10 mg/kg, po and 2.5 mg/kg, iv; assay type: ADME, organism-based; settings: in vivo

SMILES: N#Cc1c(-c2cc(Cl)c3c(ccn3CC3CC3)c2)ccn2c(CC(F)(F)F)cnc12
- metabolised at 0.25 h, 5 µM [1]: 74%
- metabolised at 0.25 h, 5 µM [2]: 19%
- Emax [3]: 200%

SMILES: N#Cc1c(-c2ccc(NC3CCOCC3)c(Cl)c2)ccn2c(CC(F)(F)F)cnc12
- metabolised at 0.25 h, 5 µM [1]: 36%
- metabolised at 0.25 h, 5 µM [2]: 21%
- Emax [3]: 307%

SMILES: Cn1ccc2cc(-c3ccn4c(CC(F)(F)F)cnc4c3C#N)ccc21
- metabolised at 0.25 h, 5 µM [1]: 55%
- metabolised at 0.25 h, 5 µM [2]: 28%
- Emax [3]: 154%

SMILES: N#Cc1c(-c2ccc3c(ccn3CC3CC3)c2)ccn2c(CC(F)(F)F)cnc12
- metabolised at 0.25 h, 5 µM [1]: 40%
- metabolised at 0.25 h, 5 µM [2]: 24%
- pEC50 [4]: 6.72
- Emax [3]: 230%

SMILES: N#Cc1c(-c2ccc3c(ccn3C3CCOCC3)c2)ccn2c(CC(F)(F)F)cnc12
- metabolised at 0.25 h, 5 µM [1]: 28%
- metabolised at 0.25 h, 5 µM [2]: 23%
- Cmax [5]: 216 ng/mL
- concentration at 2 h [6]: 95 ng/mL
- AUC(0-inf) [7]: 281 ng·h/mL
- half-life [8]: 55.2 min
- concentration at 1 h [9]: 932 ng/mL
- bioavailability [10]: 15%
- pEC50 [4]: 6.30
- concentration at 2 h [11]: 50 ng/g
- Emax [3]: 442%
- Kp at 2 h [12]: 0.5
- concentration at 1 h [13]: 704 ng/g
- Kp at 1 h [14]: 0.8
- Tmax [15]: 30 min
- clearance [16]: 83.3 mL/min/kg

SMILES: FC(F)(F)Cc1cnc2c(Cl)c(-c3cc(Cl)c4c(ccn4CC4CC4)c3)ccn12
- metabolised at 0.25 h, 5 µM [1]: 70%
- metabolised at 0.25 h, 5 µM [2]: 1%
- Emax [3]: 193%

SMILES: N#Cc1c(-c2cc(Cl)c3[nH]ccc3c2)ccn2c(CC(F)(F)F)cnc12
- metabolised at 0.25 h, 5 µM [1]: 49%
- metabolised at 0.25 h, 5 µM [2]: 35%
- pEC50 [4]: 6.49
- Emax [3]: 277%
